Reference: ChEMBL document CHEMBL2375209, “Fungal ABC transporter-associated activity of isoflavonoids from the root extract of Dalea formosa” (2013)
≈ marks a conversion by molar mass, not a printed value. Calls of active or inactive are those of the source. The calls are words filed in the database; no cut-off is given here.

Tests used:
Format in all cases: functional
[1] = system: Saccharomyces cerevisiae; assay: Antifungal activity against PDR5/SNQ2/YOR1 deficient Saccharomyces cerevisiae after 24 to 48 hrs by microdilution assay
Procedure, shortened: (§1)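 96-well microdilution; samples added from DMSO stocks (solvent ≤1.2%, matched in controls), serially diluted before inoculation; trifluoperazine, ketoconazole and fluconazole as positive controls. Growth read as OD550 plus visual inspection at 24 and 48 h. MIC = lowest concentration giving ≥80% growth inhibition vs drug-free control; values observed in three independent measurements.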

[2] = system: Saccharomyces cerevisiae; assay: Antifungal activity against PDR1/PDR3 deficient Saccharomyces cerevisiae after 24 to 48 hrs by microdilution assay; procedure, shortened: as §1
[3] = system: Saccharomyces cerevisiae; assay: Antifungal activity against PDR5/SNQ2/YOR1 deficient Saccharomyces cerevisiae expressing PDR1 to 3 allele and heterologously overproduced Cdr1p gene after 24 to 48 hrs by microdilution; procedure, shortened: as §1
[4] = system: Saccharomyces cerevisiae; assay: Antifungal activity against wild type Saccharomyces cerevisiae after 24 to 48 hrs by microdilution assay; procedure, shortened: as §1
[5] = system: Saccharomyces cerevisiae; assay: Antifungal activity against PDR5/SNQ2/YOR1 deficient Saccharomyces cerevisiae expressing PDR1 to 3 allele after 24 to 48 hrs by microdilution assay; procedure, shortened: as §1
[6] = system: Nakaseomyces glabratus; assay: Antifungal activity against wild type Candida glabrata CCM 8270 after 46 to 50 hrs by broth microdilution assay
Procedure, shortened: (§2)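 CLSI M27-A broth microdilution in MOPS-buffered (pH 7) RPMI 1640. Samples added from DMSO stocks (solvent ≤1.2%, matched in controls), serially diluted before inoculation. Growth read as OD550 plus visual inspection at 24 and 48 h. MIC = lowest concentration inhibiting growth ≥80% vs drug-free control; three independent measurements.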

[7] = system: Candida albicans; assay: Antifungal activity against wild type Candida albicans CCM 8320 after 46 to 50 hrs by broth microdilution assay; procedure, shortened: as §2

Row | Structure (SMILES) | MIC [1] | MIC [2] | MIC [3] | MIC [4] | MIC [5] | MIC [6] | MIC [7]
1 | COc1ccc(C2COc3cc(O)cc(O)c3C2=O)c2c1C=CC(C)(C)O2 (racemic) | 1.9 µg/mL (≈ 5.16 µM) | 1.9 µg/mL (≈ 5.16 µM) | 244 µg/mL (≈ 662 µM) | 7.6 µg/mL (≈ 20.6 µM) | 1.9 µg/mL (≈ 5.16 µM) | 7.6 µg/mL (≈ 20.6 µM) | 15 µg/mL (≈ 40.7 µM)
2 | COc1ccc(C[C@H]2OC(=O)C=C2c2ccc(O)cc2O)cc1 |  |  |  |  |  | 244 µg/mL (≈ 781 µM) | inactive
3 | COc1ccc([C@H]2COc3c(ccc(O)c3O)C2)c2c1C=CC(C)(C)O2 | 30.5 µg/mL (≈ 86.1 µM) | 15.2 µg/mL (≈ 42.9 µM) | 244 µg/mL (≈ 688 µM) | 30.5 µg/mL (≈ 86.1 µM) | 30.5 µg/mL (≈ 86.1 µM) | 30.5 µg/mL (≈ 86.1 µM) | 61 µg/mL (≈ 172 µM)
4 | C=CC(C)(C)c1cc([C@]2(O)COc3cc(O)c(CC=C(C)C)c(O)c3C2=O)c(O)cc1O | 3.8 µg/mL (≈ 8.63 µM) | 15.2 µg/mL (≈ 34.5 µM) | 244 µg/mL (≈ 554 µM) | 61 µg/mL (≈ 138 µM) | 3.8 µg/mL (≈ 8.63 µM) | 122 µg/mL (≈ 277 µM) | inactive
5 | C=CC(C)(C)c1cc(C2COc3cc(O)c(CC=C(C)C)c(O)c3C2=O)c(O)cc1O (racemic) | 0.95 µg/mL (≈ 2.24 µM) | 0.95 µg/mL (≈ 2.24 µM) | > 244 µg/mL | 15.2 µg/mL (≈ 35.8 µM) | 0.95 µg/mL (≈ 2.24 µM) |  | 

More lines, in order of falling MIC [1], values ahead:

Row | MIC [1] | MIC [2] | MIC [3] | MIC [4] | MIC [5] | MIC [6] | MIC [7] | Structure (SMILES)
6 | 3.8 µg/mL (≈ 10.3 µM) | 3.8 µg/mL (≈ 10.3 µM) | 61 µg/mL (≈ 165 µM) | 15.2 µg/mL (≈ 41 µM) | 3.8 µg/mL (≈ 10.3 µM) |  |  | C=CC(C)(C)c1cc([C@@H]2COc3c(ccc(O)c3O)C2)c(OC)cc1OC
7 | 3.8 µg/mL (≈ 10.7 µM) | 3.8 µg/mL (≈ 10.7 µM) | 30.5 µg/mL (≈ 85.6 µM) | 15.2 µg/mL (≈ 42.6 µM) | 3.8 µg/mL (≈ 10.7 µM) |  |  | COc1ccc([C@H]2COc3c(ccc(O)c3O)C2)c(O)c1CC=C(C)C
8 | 1.9 µg/mL (≈ 5.61 µM) | 3.8 µg/mL (≈ 11.2 µM) | > 244 µg/mL | 30.5 µg/mL (≈ 90.1 µM) | 1.9 µg/mL (≈ 5.61 µM) | 30.5 µg/mL (≈ 90.1 µM) | inactive | COc1ccc2c(c1CC=C(C)C)O[C@@H]1c3ccc(O)cc3OC[C@H]21 [ENT-SANDWICENSIN]
